Measured values as given in ChEMBL document CHEMBL1138683 (J Med Chem, 2004).

Experiments:
Mus musculus [1] = assay: Anti convulsant activity administered intra peritoneally to mouse for subcutaneous metrazol test at 4 hr after the drug administered with dose of 100 mg/kg; 0/1= No of animals protected /No of animals tested; type: functional
Mus musculus [2] = assay: Anti convulsant activity administered intra peritoneally to mouse at maximal electroshock test at 4 hr after the drug administered with dose of 100 mg/kg; 0/1= No of animals protected /No of animals tested; type: functional
[3] = Anti convulsant activity administered intra peritoneally to mouse for toxicity at 0.5 hr with dose of 300 mg/kg; 0/4= No of animals exhibiting toxicity /No of animals tested; type: organism-based; design: dose 300 mg/kg; details: in vivo, ip
[4] = Anti convulsant activity administered intra peritoneally to mouse for toxicity at 0.5 hr with dose of 100 mg/kg; 0/8= No of animals exhibiting toxicity /No of animals tested; type: organism-based; design: dose 100 mg/kg; details: in vivo, ip
[5] = Anti convulsant activity administered intra peritoneally to mouse for toxicity at 4 hr with dose of 100 mg/kg; 0/4= No of animals exhibiting toxicity /No of animals tested; type: organism-based; design: dose 100 mg/kg; details: in vivo, ip
Mus musculus [6] = assay: Anticonvulsant activity administered intraperitoneally to mouse for toxicity at 4 hr with dose of 30 mg/kg; type: functional; details: route intraperitoneal
Outline: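 Mice given compound i.p. at 30, 100 or 300 mg/kg, dissolved or suspended in 0.5% methylcellulose. Toxicity scored 0.5 h and 4 h after dosing, recorded as number of animals showing toxicity per number tested.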

Rattus norvegicus [7] = assay: Anticonvulsant activity after oral administration of 30 mg/kg dose after 15 min in rats;+means 25% of the animals protected; type: functional, organism-based; design: dose 30 mg/kg
Outline: (§1)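 Oral dosing of rats at a single dose, compound dissolved or suspended in 0.5% methylcellulose. Protection in the MES or scMet test checked 15 min, 30 min, 1 h, 2 h and 4 h after dosing. Scored as 25/50/75/100% of animals protected (+ to ++++), – for none.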

Mus musculus [8] = assay: Quantitative Anticonvulsant activity administered intraperitoneally to mouse for maximal electro shock test; The interval in parenthesis stands for 95% confidence interval; type: functional; details: ip
Outline: (§2)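 Mice dosed intraperitoneally with compound dissolved or suspended in 0.5% methylcellulose (0.01 mL per gram body weight). […] Protective index calculated as TD50/ED50 for each seizure test.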

Mus musculus [9] = assay: Anti convulsant activity administered intra peritoneally to mouse at maximal electroshock test at 4 hr after the drug administered with dose of 100 mg/kg; 0/3= No of animals protected /No of animals tested; type: functional
Rattus norvegicus [10] = assay: Anticonvulsant activity after oral administration of 30 mg/kg dose after 4 hr in rats; + means 25% of the animals protected; type: functional, organism-based; design: dose 30 mg/kg; outline: as §1
Rattus norvegicus [11] = assay: Quantitative Anticonvulsant activity administered orally to rat at maximal electro shock test; the interval in parenthesis stands for 95% confidence interval; type: functional; details: po
Outline: (§3)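 Oral dosing in rats with compound dissolved or suspended in 0.5% methylcellulose (0.04 mL per 10 g body weight). […] Protective index taken as TD50/ED50 for each test.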

[12] = Anti convulsant activity administered intra peritoneally to mouse for toxicity at 0.5 hr with dose of 30 mg/kg; 0/4= No of animals exhibiting toxicity /No of animals tested; type: organism-based; design: dose 30 mg/kg; details: in vivo, ip
Mus musculus [13] = assay: Anti convulsant activity administered intra peritoneally to mouse at maximal electroshock test at 4 hr after the drug administered with dose of 300 mg/kg; 1/1= No of animals protected /No of animals tested; type: functional
Mus musculus [14] = assay: Anti convulsant activity administered intra peritoneally to mouse for subcutaneous metrazol test at 0.5 hr with dose of 30 mg/kg; 0/1= No of animals protected /No of animals tested; type: functional
Rattus norvegicus [15] = assay: Quantitative Anticonvulsant activity administered orally to rat for protective index in maximal electro shock test;TD50/ED50; type: functional; outline: as §3
Mus musculus [16] = assay: Anti convulsant activity administered intra peritoneally to mouse at maximal electroshock test at 0.5 hr after the drug administered with dose of 100 mg/kg; 3/3= No of animals protected /No of animals tested; type: functional
Mus musculus [17] = assay: Anti convulsant activity administered intra peritoneally to mouse for subcutaneous metrazol test at 0.5 h with dose of 300 mg/kg; 0/1= No of animals protected /No of animals tested; type: functional
[18] = Quantitative Anticonvulsant activity administered intraperitoneally to mouse for toxicity; details: in vivo, ip; outline: as §2
Mus musculus [19] = assay: Quantitative Anticonvulsant activity administered intraperitoneally to mouse for protective index in subcutaneous metrazol test; type: functional; outline: as §2
Rattus norvegicus [20] = assay: Anticonvulsant activity after oral administration of 50 mg/kg dose after 15 min in rats; +++ means 75% of the animals protected; type: functional, organism-based; design: dose 50 mg/kg; outline: as §1
Mus musculus [21] = assay: Anti convulsant activity administered intra peritoneally to mouse for subcutaneous metrazol test at 4 hr with dose of 300 mg/kg; 3/5= No of animals protected /No of animals tested; type: functional
Mus musculus [22] = assay: Anti convulsant activity administered intra peritoneally to mouse for subcutaneous metrazol test at 4 hr after the drug administered with dose of 30 mg/kg; 0/1= No of animals protected /No of animals tested; type: functional; details: route intraperitoneal
Mus musculus [23] = assay: Anti convulsant activity administered intra peritoneally to mouse at maximal electroshock test at 0.5 h after the drug administered with dose of 30 mg/kg; 0/1= No of animals protected /No of animals tested; type: functional
Rattus norvegicus [24] = assay: Anticonvulsant activity after oral administration of 50 mg/kg dose after 30 min in rats; ++ means 50% of the animals protected; type: functional, organism-based; design: dose 50 mg/kg
Outline: (§4)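 Rats dosed orally with compound dissolved or suspended in 0.5% methylcellulose (0.04 mL per 10 g body weight). Anticonvulsant protection (MES or scMet) and toxicity scored at 15 min, 30 min, 1 h, 2 h and 4 h after dosing. Graded in steps of 25% of animals protected or showing toxicity.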

Mus musculus [25] = assay: Anti convulsant activity administered intra peritoneally to mouse at maximal electroshock test at 0.5 hr after the drug administered with dose of 300 mg/kg; 1/1= No of animals protected /No of animals tested; type: functional
Rattus norvegicus [26] = assay: Anticonvulsant activity after oral administration of 30 mg/kg dose after 30 min in rats; ++ means 50% of the animals protected; type: functional, organism-based; design: dose 30 mg/kg; outline: as §1
[27] = Anti convulsant activity administered intra peritoneally to mouse for toxicity at 4 hr with dose of 300 mg/kg; 1/2= No of animals exhibiting toxicity /No of animals tested; type: organism-based; design: dose 300 mg/kg; details: in vivo, ip
Rattus norvegicus [28] = assay: Anticonvulsant activity after oral administration of 30 mg/kg dose after 1 hr in rats; +++ means 75% of the animals protected; type: functional, organism-based; design: dose 30 mg/kg; outline: as §1
Rattus norvegicus [29] = assay: Anticonvulsant activity after oral administration of 30 mg/kg dose after 2 hr in rats; ++++ means 100% of the animals protected; type: functional, organism-based; design: dose 30 mg/kg; outline: as §1
Mus musculus [30] = assay: Anti convulsant activity administered intra peritoneally to mouse at maximal electroshock test at 4 hr after the drug administered with dose of 30 mg/kg; 0/1= No of animals protected /No of animals tested; type: functional
Rattus norvegicus [31] = assay: Quantitative Anticonvulsant activity administered orally to rat for subcutaneous metrazol test; type: functional; outline: as §3
Mus musculus [32] = assay: Quantitative Anticonvulsant activity administered intraperitoneally to mouse for protective index in maximal electro shock test;TD50/ED50; type: functional; outline: as §2
Rattus norvegicus [33] = assay: Quantitative Anticonvulsant activity administered orally to rat for protective index in subcutaneous metrazol test; type: functional; outline: as §3
[34] = Anti convulsant activity administered intra peritoneally to mouse for toxicity at 4 hr with dose of 300 mg/kg; 0/2= No of animals exhibiting toxicity /No of animals tested; type: organism-based; design: dose 300 mg/kg; details: in vivo, ip
[35] = Anti convulsant activity administered intra peritoneally to mouse for toxicity at 4 hr with dose of 100 mg/kg; 1/4= No of animals exhibiting toxicity /No of animals tested; type: organism-based; design: dose 100 mg/kg; details: in vivo, ip
[36] = Anticonvulsant activity after oral administration of 100 mg/kg dose after 30 min in rats; ++ means 50% of the animals protected; type: organism-based; design: dose 100 mg/kg, route oral; details: rat, in vivo, 0.5 h; outline: as §1
[37] = Anti convulsant activity administered intra peritoneally to mouse for toxicity at 0.5 hr with dose of 100 mg/kg; 7/8= No of animals exhibiting toxicity /No of animals tested; type: organism-based; design: dose 100 mg/kg; details: in vivo, ip
Rattus norvegicus [38] = assay: Toxicity after oral administration of 100 mg/kg dose in rats; + means 25% of the […]; type: functional, organism-based; design: dose 100 mg/kg; outline: as §4
[39] = Anti convulsant activity administered intra peritoneally to mouse for toxicity at 4 hr with dose of 30 mg/kg; 0/2= No of animals exhibiting toxicity /No of animals tested; type: organism-based; design: dose 30 mg/kg; details: in vivo, ip
Rattus norvegicus [40] = assay: Anticonvulsant activity after oral administration of 100 mg/kg dose after 1 hr in rats; + means 25% of the animals protected; type: functional, organism-based; design: dose 100 mg/kg; outline: as §1
Mus musculus [41] = assay: Anti convulsant activity administered intra peritoneally to mouse at maximal electroshock test at 4 hr after the drug administered with dose of 300 mg/kg; 0/1= No of animals protected /No of animals tested; type: functional
[42] = Anti convulsant activity administered intra peritoneally to mouse for toxicity at 0.5 hr with dose of 300 mg/kg; 4/4= No of animals exhibiting toxicity /No of animals tested; type: organism-based; design: dose 300 mg/kg; details: in vivo, ip
[43] = Toxicity after oral administration of 100 mg/kg dose in rats; + means 25% of the animals exhibit toxicity; type: organism-based; design: dose 100 mg/kg, route oral; details: rat, in vivo; outline: as §4
Mus musculus [44] = assay: Anti convulsant activity administered intra peritoneally to mouse for subcutaneous metrazol test at 0.5 hr with dose of 100 mg/kg; 0/1= No of animals protected /No of animals tested; type: functional
Rattus norvegicus [45] = assay: Anticonvulsant activity after oral administration of 100 mg/kg dose after 4 hr in rats; +means 25% of the animals protected; type: functional, organism-based; design: dose 100 mg/kg; outline: as §1
Mus musculus [46] = assay: Anti convulsant activity administered intra peritoneally to mouse at maximal electroshock test at 0.5 h after the drug administered with dose of 300 mg/kg; 0/1= No of animals protected /No of animals tested; type: functional
Mus musculus [47] = assay: Anti convulsant activity administered intra peritoneally to mouse at maximal electroshock test at 0.5 hr after the drug administered with dose of 100 mg/kg; 0/3= No of animals protected /No of animals tested; type: functional
Mus musculus [48] = assay: Anti convulsant activity administered intra peritoneally to mouse for subcutaneous metrazol test at 4 hr with dose of 300 mg/kg; 0/1= No of animals protected /No of animals tested; type: functional

CC1(C)C(C(=O)NC(N)=O)C1(C)C [2,2,3,3-TETRAMETHYLCYCLOPROPANECARBONYLUREA]
Activity (Mus musculus [1]): 0
Activity (Mus musculus [2]): 0
Toxicity [3]: 0
Toxicity [4]: 0
Toxicity [5]: 0
Toxicity (Mus musculus [6]): 0
Activity (Rattus norvegicus [7]): 100% of the animals protected
ED50 (Mus musculus [8]): 90 mg/kg
Activity (Mus musculus [9]): 0
Activity (Rattus norvegicus [10]): 100% of the animals protected
ED50 (Rattus norvegicus [11]): 29 mg/kg
Toxicity [12]: 0
Activity (Mus musculus [13]): 1
Activity (Mus musculus [14]): 0
Ratio (Rattus norvegicus [15]): 18.5
Activity (Mus musculus [16]): 3
Activity (Mus musculus [17]): 0
TD50 [18]: 168 mg/kg
Anticonvulsant (Mus musculus [19]): 1.6
Anticonvulsant Activity (Rattus norvegicus [20]): 75% of the animals protected
Activity (Mus musculus [21]): 3
Activity (Mus musculus [22]): 0
Activity (Mus musculus [23]): 0
Activity (Rattus norvegicus [24]): 100% of the animals protected
Activity (Mus musculus [25]): 1
Activity (Rattus norvegicus [26]): 100% of the animals protected
Toxicity [27]: 1
Activity (Rattus norvegicus [28]): 100% of the animals protected
Activity (Rattus norvegicus [29]): 100% of the animals protected
Activity (Mus musculus [30]): 0
ED50 (Rattus norvegicus [31]): 92 mg/kg
Ratio (Mus musculus [32]): 1.9
Activity (Rattus norvegicus [33]): 5.9

CCN(CCO)C(=O)C1C(C)(C)C1(C)C
Activity (Mus musculus [1]): 0
Toxicity [34]: 0
Toxicity [35]: 1
Activity [36]: 25% of the animals protected
Toxicity [37]: 7
Activity (Mus musculus [9]): 0
Toxicity [12]: 0
Toxicity (Rattus norvegicus [38]): 25% of the animals exhibit toxicity
Activity (Mus musculus [14]): 0
Toxicity [39]: 0
Activity (Rattus norvegicus [40]): 25% of the animals protected
Activity (Mus musculus [41]): 0
Activity (Mus musculus [17]): 0
Toxicity [42]: 4
Toxicity [43]: 25% of the animals exhibit toxicity
Activity (Mus musculus [22]): 0
Activity (Mus musculus [23]): 0
Activity (Mus musculus [44]): 0
Activity (Rattus norvegicus [45]): 25% of the animals protected
Activity (Mus musculus [46]): 0
Activity (Mus musculus [47]): 0
Activity (Mus musculus [30]): 0
Activity (Mus musculus [48]): 0
